Measured values from article PMC10582678 (Clinical and Translational Science, 2023).

Assay: Safety, adverse events, single ascending dose
Format: in vivo, human
Details: for AEs / Decreased leukocyte count / Decreased neutrophil count / Increased ALT / Increased blood cholesterol / Increased blood triglycerides / Abdominal discomfort / Constipation / Decreased lymphocyte count / Dermatitis allergic / Dyspepsia / Increased AST / Increased blood bilirubin / Increased blood creatinine / Lethargy / Mouth ulceration / Oropharyngeal pain / Sinus arrythmia / Treatment discontinuation due to AEs / Upper respiratory tract infection: n (%)
Procedure, shortened: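 Safety was monitored by vital signs, clinical laboratory tests, physical examination, 12-lead ECG, AEs and SAEs. AEs were coded with MedDRA 23.1 and graded by CTCAE 5.0. Subjects were discharged 6 days after the last dose, with a follow-up visit 8–14 days after the last dose. The safety set comprised randomized subjects who received active drug or placebo and had post-dose safety data.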

[1] = 27 subjects who received SAD 100 to 800 mg

Compound: N#CN1C[C@H](n2nc(-c3ccc(Oc4ccc(Cl)cn4)cc3)c(C(N)=O)c2N)CCC12CC2 [SN1011, 5-amino-3-(4-((5-chloro-2-pyridinyl)oxy)phenyl)-1-((6R)-4-cyano-4-azaspiro[2.5]octan-6-yl)-1H-pyrazole-4-carboxamide]
- blood triglycerides increased [1]: 18.5%
- neutrophil count decreased [1]: 14.8%
- number of AEs [1]: 13
- subjects who experienced AEs [1]: 33.3%
- white blood cell count decreased [1]: 7.4%
- AEs (SAD 100 mg, any grade): 0
- Decreased leukocyte count (SAD 100 mg, any grade): 0
- Decreased neutrophil count (SAD 100 mg, any grade): 0
- Increased ALT (SAD 100 mg, any grade): 0
- Increased blood cholesterol (SAD 100 mg, any grade): 0
- Increased blood triglycerides (SAD 100 mg, any grade): 0
- Abdominal discomfort (SAD 100 mg): 0
- Constipation (SAD 100 mg): 0
- Decreased lymphocyte count (SAD 100 mg): 0
- Dermatitis allergic (SAD 100 mg): 0
- Dyspepsia (SAD 100 mg): 0
- Increased AST (SAD 100 mg): 0
- Increased blood bilirubin (SAD 100 mg): 0
- Increased blood creatinine (SAD 100 mg): 0
- Lethargy (SAD 100 mg): 0
- Mouth ulceration (SAD 100 mg): 0
- Oropharyngeal pain (SAD 100 mg): 0
- Sinus arrythmia (SAD 100 mg): 0
- Treatment discontinuation due to AEs (SAD 100 mg): 0
- Upper respiratory tract infection (SAD 100 mg): 0
- AEs (SAD 200 mg, any grade): 2 (33.3)
- Decreased leukocyte count (SAD 200 mg, any grade): 0
- Decreased neutrophil count (SAD 200 mg, any grade): 0
- Increased ALT (SAD 200 mg, any grade): 1 (16.7)
- Increased blood cholesterol (SAD 200 mg, any grade): 1 (16.7)
- Increased blood triglycerides (SAD 200 mg, any grade): 2 (33.3)
- Abdominal discomfort (SAD 200 mg): 0
- Constipation (SAD 200 mg): 0
- Decreased lymphocyte count (SAD 200 mg): 0
- Dermatitis allergic (SAD 200 mg): 0
- Dyspepsia (SAD 200 mg): 0
- Increased AST (SAD 200 mg): 0
- Increased blood bilirubin (SAD 200 mg): 0
- Increased blood creatinine (SAD 200 mg): 0
- Lethargy (SAD 200 mg): 0
- Mouth ulceration (SAD 200 mg): 0
- Oropharyngeal pain (SAD 200 mg): 0
- Sinus arrythmia (SAD 200 mg): 0
- Treatment discontinuation due to AEs (SAD 200 mg): 0
- Upper respiratory tract infection (SAD 200 mg): 0
- AEs (SAD 400 mg, any grade): 2 (33.3)
- Decreased leukocyte count (SAD 400 mg, any grade): 0
- Decreased neutrophil count (SAD 400 mg, any grade): 0
- Increased ALT (SAD 400 mg, any grade): 0
- Increased blood cholesterol (SAD 400 mg, any grade): 0
- Increased blood triglycerides (SAD 400 mg, any grade): 2 (33.3)
- Abdominal discomfort (SAD 400 mg): 0
- Constipation (SAD 400 mg): 0
- Decreased lymphocyte count (SAD 400 mg): 0
- Dermatitis allergic (SAD 400 mg): 0
- Dyspepsia (SAD 400 mg): 0
- Increased AST (SAD 400 mg): 0
- Increased blood bilirubin (SAD 400 mg): 0
- Increased blood creatinine (SAD 400 mg): 0
- Lethargy (SAD 400 mg): 0
- Mouth ulceration (SAD 400 mg): 0
- Oropharyngeal pain (SAD 400 mg): 0
- Sinus arrythmia (SAD 400 mg): 0
- Treatment discontinuation due to AEs (SAD 400 mg): 0
- Upper respiratory tract infection (SAD 400 mg): 0
- AEs (SAD 600 mg, any grade): 3 (50.0)
- Decreased leukocyte count (SAD 600 mg, any grade): 1 (16.7)
- Decreased neutrophil count (SAD 600 mg, any grade): 3 (50.0)
- Increased ALT (SAD 600 mg, any grade): 0
- Increased blood cholesterol (SAD 600 mg, any grade): 0
- Increased blood triglycerides (SAD 600 mg, any grade): 0
- Abdominal discomfort (SAD 600 mg): 0
- Constipation (SAD 600 mg): 0
- Decreased lymphocyte count (SAD 600 mg): 0
- Dermatitis allergic (SAD 600 mg): 0
- Dyspepsia (SAD 600 mg): 0
- Increased AST (SAD 600 mg): 0
- Increased blood bilirubin (SAD 600 mg): 0
- Increased blood creatinine (SAD 600 mg): 0
- Lethargy (SAD 600 mg): 0
- Mouth ulceration (SAD 600 mg): 0
- Oropharyngeal pain (SAD 600 mg): 0
- Sinus arrythmia (SAD 600 mg): 0
- Treatment discontinuation due to AEs (SAD 600 mg): 0
- Upper respiratory tract infection (SAD 600 mg): 0
- AEs (SAD 800 mg, any grade): 2 (33.3)
- Decreased leukocyte count (SAD 800 mg, any grade): 1 (16.7)
- Decreased neutrophil count (SAD 800 mg, any grade): 1 (16.7)
- Increased ALT (SAD 800 mg, any grade): 0
- Increased blood cholesterol (SAD 800 mg, any grade): 0
- Increased blood triglycerides (SAD 800 mg, any grade): 1 (16.7)
- Abdominal discomfort (SAD 800 mg): 0
- Constipation (SAD 800 mg): 0
- Decreased lymphocyte count (SAD 800 mg): 0
- Dermatitis allergic (SAD 800 mg): 0
- Dyspepsia (SAD 800 mg): 0
- Increased AST (SAD 800 mg): 0
- Increased blood bilirubin (SAD 800 mg): 0
- Increased blood creatinine (SAD 800 mg): 0
- Lethargy (SAD 800 mg): 0
- Mouth ulceration (SAD 800 mg): 0
- Oropharyngeal pain (SAD 800 mg): 0
- Sinus arrythmia (SAD 800 mg): 0
- Treatment discontinuation due to AEs (SAD 800 mg): 0
- Upper respiratory tract infection (SAD 800 mg): 0
- Abdominal discomfort (SAD All SN1011, N = 27): 0
- Constipation (SAD All SN1011, N = 27): 0
- Decreased leukocyte count (SAD All SN1011, N = 27): 2 (7.4)
- Decreased lymphocyte count (SAD All SN1011, N = 27): 0
- Decreased neutrophil count (SAD All SN1011, N = 27): 4 (14.8)
- Dermatitis allergic (SAD All SN1011, N = 27): 0
- Dyspepsia (SAD All SN1011, N = 27): 0
- Increased ALT (SAD All SN1011, N = 27): 1 (3.7)
- Increased AST (SAD All SN1011, N = 27): 0
- Increased blood bilirubin (SAD All SN1011, N = 27): 0
- Increased blood cholesterol (SAD All SN1011, N = 27): 1 (3.7)
- Increased blood creatinine (SAD All SN1011, N = 27): 0
- Increased blood triglycerides (SAD All SN1011, N = 27): 5 (18.5)
- Lethargy (SAD All SN1011, N = 27): 0
- Mouth ulceration (SAD All SN1011, N = 27): 0
- Oropharyngeal pain (SAD All SN1011, N = 27): 0
- Sinus arrythmia (SAD All SN1011, N = 27): 0
- Treatment discontinuation due to AEs (SAD All SN1011, N = 27): 0
- Upper respiratory tract infection (SAD All SN1011, N = 27): 0
